{"source": "ChEMBL document CHEMBL1955778", "about": "“Design and synthesis of novel 7-aminoquinazoline derivatives: antitumor and anticonvulsant activities” (Bioorg Med Chem Lett, 2012)", "key": {"[1]": {"system": "SNB-75", "assay": "Growth inhibition of human SNB75 cells at 10 uM relative to control", "assay_type": "functional", "details": "read-out: GI", "method_in_brief": "(§1)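 Single-dose screen across the 60-cell-line human tumor panel at 10 μM. Growth inhibition is reported as a percentage, taken as 100 minus the % growth relative to untreated control.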"}, "[2]": {"system": "EKVX", "assay": "Growth inhibition of human EKVX cells at 10 uM relative to control", "assay_type": "functional", "details": "read-out: GI", "method_in_brief": "(§2)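 Each cell line in a 60-line human tumour panel exposed to one 10 μM concentration. Growth inhibition percentage computed as 100 minus the percentage activity relative to control.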"}, "[3]": {"system": "HT-29", "assay": "Growth inhibition of human HT-29 cells at 10 uM relative to control", "assay_type": "functional", "details": "read-out: GI", "method_in_brief": "as §2"}, "[4]": {"system": "KM12", "assay": "Growth inhibition of human KM12 cells at 10 uM relative to control", "assay_type": "functional", "details": "read-out: GI", "method_in_brief": "as §2"}, "[5]": {"system": "UACC-257", "assay": "Growth inhibition of human UACC257 cells at 10 uM relative to control", "assay_type": "functional", "details": "read-out: GI", "method_in_brief": "as §1"}, "[6]": {"system": "MDA-MB-435", "assay": "Growth inhibition of human MDA-MB-435 cells at 10 uM relative to control", "assay_type": "functional", "details": "read-out: GI", "method_in_brief": "as §2"}, "[7]": {"system": "PC-3", "assay": "Growth inhibition of human PC3 cells at 10 uM relative to control", "assay_type": "functional", "details": "read-out: GI", "method_in_brief": "as §2"}, "[8]": {"system": "U-251", "assay": "Growth inhibition of human U251 cells at 10 uM relative to control", "assay_type": "functional", "details": "read-out: GI", "method_in_brief": "as §1"}, "[9]": {"system": "RPMI-8226", "assay": "Growth inhibition of human RPMI8226 cells at 10 uM relative to control", "assay_type": "functional", "details": "read-out: GI", "method_in_brief": "as §2"}, "[10]": {"system": "SK-MEL-28", "assay": "Growth inhibition of human SK-MEL-28 cells at 10 uM relative to control", "assay_type": "functional", "details": "read-out: GI", "method_in_brief": "as §2"}, "[11]": {"system": "OVCAR-3", "assay": "Growth inhibition of human OVCAR3 cells at 10 uM relative to control", "assay_type": "functional", "details": "read-out: GI", "method_in_brief": "as §2"}, "[12]": {"system": "BT-549", "assay": "Growth inhibition of human BT549 cells at 10 uM relative to control", "assay_type": "functional", "details": "read-out: GI", "method_in_brief": "as §2"}, "[13]": {"system": "Mus musculus", "assay": "Anticonvulsant activity in mouse assessed as protection against pentylenetetrazol-induced seizure at 1 mmol/kg, ip administered 30 min prior to pentylenetetrazol-challenge measured after 60 mins relative to control", "assay_type": "functional"}, "[14]": {"system": "CAKI-1", "assay": "Growth inhibition of human CAKI-1 cells at 10 uM relative to control", "assay_type": "functional", "details": "read-out: GI", "method_in_brief": "as §2"}, "[15]": {"assay": "Neurotoxicity in ip dosed mouse assessed as impaired motor coordination administered 30 mins prior to test by chimney test", "assay_type": "toxicity, organism-based", "details": "in vivo", "method_in_brief": "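Mice, Chimney test. TD50 is the dose that produces minimal neurological toxicity (impaired motor coordination) in 50% of animals, estimated from testing at several doses.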"}, "[16]": {"system": "MCF7", "assay": "Growth inhibition of human MCF7 cells at 10 uM relative to control", "assay_type": "functional", "details": "read-out: GI", "method_in_brief": "as §2"}, "[17]": {"system": "UACC-62", "assay": "Growth inhibition of human UACC62 cells at 10 uM relative to control", "assay_type": "functional", "details": "read-out: GI", "method_in_brief": "as §1"}, "[18]": {"system": "Mus musculus", "assay": "Anticonvulsant activity in mouse assessed as protection against strychnine-induced seizure at 1 mmol/kg, ip administered 30 min prior to strychnine-challenge measured after 60 mins relative to control", "assay_type": "functional"}, "[19]": {"system": "SW-620", "assay": "Growth inhibition of human SW620 cells at 10 uM relative to control", "assay_type": "functional", "details": "read-out: GI", "method_in_brief": "as §1"}, "[20]": {"system": "OVCAR-5", "assay": "Growth inhibition of human OVCAR5 cells at 10 uM relative to control", "assay_type": "functional", "details": "read-out: GI", "method_in_brief": "as §2"}, "[21]": {"system": "ACHN", "assay": "Growth inhibition of human ACHN cells at 10 uM relative to control", "assay_type": "functional", "details": "read-out: GI", "method_in_brief": "as §2"}, "[22]": {"system": "CCRF-CEM", "assay": "Growth inhibition of human CCRF-CEM cells at 10 uM relative to control", "assay_type": "functional", "details": "read-out: GI", "method_in_brief": "as §2"}, "[23]": {"system": "SNB-19", "assay": "Growth inhibition of human SNB19 cells at 10 uM relative to control", "assay_type": "functional", "details": "read-out: GI", "method_in_brief": "as §1"}, "[24]": {"system": "HCT-15", "assay": "Growth inhibition of human HCT15 cells at 10 uM relative to control", "assay_type": "functional", "details": "read-out: GI", "method_in_brief": "as §2"}, "[25]": {"system": "Malme-3M", "assay": "Growth inhibition of human MALME-3M cells at 10 uM relative to control", "assay_type": "functional", "details": "read-out: GI", "method_in_brief": "as §2"}, "[26]": {"system": "UO-31", "assay": "Growth inhibition of human UO31 cells at 10 uM relative to control", "assay_type": "functional", "details": "read-out: GI", "method_in_brief": "as §1"}, "[27]": {"system": "SF-539", "assay": "Growth inhibition of human SF539 cells at 10 uM relative to control", "assay_type": "functional", "details": "read-out: GI", "method_in_brief": "as §2"}, "[28]": {"system": "SR", "assay": "Growth inhibition of human SR cells at 10 uM relative to control", "assay_type": "functional", "details": "read-out: GI", "method_in_brief": "as §1"}, "[29]": {"system": "A549", "assay": "Growth inhibition of human A549 cells at 10 uM relative to control", "assay_type": "functional", "details": "read-out: GI", "method_in_brief": "as §2"}, "[30]": {"system": "SK-MEL-5", "assay": "Growth inhibition of human SK-MEL-5 cells at 10 uM relative to control", "assay_type": "functional", "details": "read-out: GI", "method_in_brief": "as §2"}, "[31]": {"system": "K562", "assay": "Growth inhibition of human K562 cells at 10 uM relative to control", "assay_type": "functional", "details": "read-out: GI", "method_in_brief": "as §2"}, "[32]": {"system": "Mus musculus", "assay": "Anticonvulsant activity in mouse assessed as protection against maximal electroshock-induced seizure at 1 mmol/kg, ip administered 30 min prior to maximal electroshock-challenge measured after 60 mins relative to control", "assay_type": "functional"}, "[33]": {"assay": "Toxicity in ip dose mouse assessed as mortality", "assay_type": "organism-based", "details": "in vivo", "method_in_brief": "(§3)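 In mice, LD50 is the dose causing 50% mortality. ED50 is the dose protecting 50% of mice against pentylenetetrazole-induced seizures. Therapeutic index = LD50/ED50.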"}, "[34]": {"species": "Mus musculus", "assay": "Protective index, ratio of TD50 for mouse to ED50 for pentylenetetrazol-induced seizure in mouse", "assay_type": "functional", "method_in_brief": "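Mice. Index is TD50/ED50. TD50 is the dose causing minimal neurological toxicity in 50% of mice in the Chimney test. ED50 is the dose protecting 50% of mice against pentylenetetrazole-induced seizures. Both are estimated from testing at several doses.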"}, "[35]": {"assay": "Therapeutic index, ratio of LD50 for mouse to ED50 for pentylenetetrazol-induced seizure in mouse", "assay_type": "organism-based", "details": "in vivo, read-out: Ratio LD50/ED50", "method_in_brief": "as §3"}, "[36]": {"system": "Mus musculus", "assay": "Anticonvulsant activity in ip dosed mouse assessed as protection against pentylenetetrazol-induced seizure administered 30 min prior to pentylenetetrazol-challenge measured after 60 mins", "assay_type": "functional", "method_in_brief": "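Mice received several doses for quantification. ED50 taken as the dose protecting 50% of mice against pentylenetetrazol-induced seizures.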"}, "[37]": {"system": "A498", "assay": "Growth inhibition of human A498 cells at 10 uM relative to control", "assay_type": "functional", "details": "read-out: GI", "method_in_brief": "as §2"}}}
{"smiles": "CCOC(=O)Nc1ccc2c(=O)n(-c3ccccc3C)c(C)nc2c1", "values": [{"measurement": "inhibition of growth at 10 µM", "setting": "[1]", "result": 21.3, "unit": "%"}, {"measurement": "inhibition of growth at 10 µM", "setting": "[2]", "result": 11.6, "unit": "%"}, {"measurement": "inhibition of growth at 10 µM", "setting": "[3]", "result": 7.8, "unit": "%"}, {"measurement": "inhibition of growth at 10 µM", "setting": "[4]", "result": 12, "unit": "%"}, {"measurement": "inhibition of growth at 10 µM", "setting": "[5]", "result": 7, "unit": "%"}, {"measurement": "inhibition of growth at 10 µM", "setting": "[6]", "result": 41.6, "unit": "%"}, {"measurement": "inhibition of growth at 10 µM", "setting": "[7]", "result": 11.2, "unit": "%"}, {"measurement": "inhibition of growth at 10 µM", "setting": "[8]", "result": 4.5, "unit": "%"}, {"measurement": "inhibition of growth at 10 µM", "setting": "[9]", "result": 6.5, "unit": "%"}, {"measurement": "inhibition of growth at 10 µM", "setting": "[10]", "result": 1.72, "unit": "%"}, {"measurement": "inhibition of growth at 10 µM", "setting": "[11]", "result": 3.8, "unit": "%"}, {"measurement": "inhibition of growth at 10 µM", "setting": "[12]", "result": 3.5, "unit": "%"}, {"measurement": "Activity", "setting": "[13]", "result": 100, "unit": "%"}, {"measurement": "inhibition of growth at 10 µM", "setting": "[14]", "result": 5.3, "unit": "%"}, {"measurement": "TD50 at 0.5 h", "setting": "[15]", "result": 1780, "unit": "µmol/kg"}, {"measurement": "inhibition of growth at 10 µM", "setting": "[16]", "result": 5, "unit": "%"}, {"measurement": "inhibition of growth at 10 µM", "setting": "[17]", "result": 15.8, "unit": "%"}, {"measurement": "Activity", "setting": "[18]", "result": 0, "unit": "%"}, {"measurement": "inhibition of growth at 10 µM", "setting": "[19]", "result": 2, "unit": "%"}, {"measurement": "inhibition of growth at 10 µM", "setting": "[20]", "result": 3.2, "unit": "%"}, {"measurement": "inhibition of growth at 10 µM", "setting": "[21]", "result": 4, "unit": "%"}, {"measurement": "inhibition of growth at 10 µM", "setting": "[22]", "result": 2.2, "unit": "%"}, {"measurement": "inhibition of growth at 10 µM", "setting": "[23]", "result": 5.7, "unit": "%"}, {"measurement": "inhibition of growth at 10 µM", "setting": "[24]", "result": 6.4, "unit": "%"}, {"measurement": "inhibition of growth at 10 µM", "setting": "[25]", "result": 5.4, "unit": "%"}, {"measurement": "inhibition of growth at 10 µM", "setting": "[26]", "result": 24.1, "unit": "%"}, {"measurement": "inhibition of growth at 10 µM", "setting": "[27]", "result": 17.2, "unit": "%"}, {"measurement": "inhibition of growth at 10 µM", "setting": "[28]", "result": 24.1, "unit": "%"}, {"measurement": "inhibition of growth at 10 µM", "setting": "[29]", "result": 3, "unit": "%"}, {"measurement": "inhibition of growth at 10 µM", "setting": "[30]", "result": 2.4, "unit": "%"}, {"measurement": "inhibition of growth at 10 µM", "setting": "[31]", "result": 6.2, "unit": "%"}, {"measurement": "Activity", "setting": "[32]", "result": 100, "unit": "%"}, {"measurement": "LD50", "setting": "[33]", "result": 1930, "unit": "µmol/kg"}, {"measurement": "Ratio TD50/ED50", "setting": "[34]", "result": 2.4}, {"measurement": "selectivity ratio", "setting": "[35]", "result": 2.6}, {"measurement": "ED50", "setting": "[36]", "result": 740, "unit": "µmol/kg"}, {"measurement": "inhibition of growth at 10 µM", "setting": "[37]", "result": 4, "unit": "%"}]}
